ChEMBL document CHEMBL4842372, “Discovery of ARD-2585 as an Exceptionally Potent and Orally Active PROTAC Degrader of Androgen Receptor for the Treatment of Advanced Prostate Cancer” (J Med Chem, 2021)

How the values were obtained:
[1] = Drug distribution in tumor of CB17:SCID mouse xenografted with human VCaP cells at 20 mg/kg, po measured at 6 hrs by LCMS analysis; assay type: ADME, organism-based, Neoplasm; settings: read-out: Drug uptake
Procedure, shortened: (§1)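 Tumor-bearing male CB17 SCID mice (VCaP xenografts) given one 20 mg/kg oral dose in 100% PEG200, three mice per time point; plasma, tumor, liver, kidney, prostate and heart taken at 1, 6 and 24 h; tissues homogenised in water/acetonitrile, protein precipitated with cold acetonitrile, drug quantified by LC–MS/MS; ratios are tissue over plasma level.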

VCaP [2] = experiment: Antitumor activity against human VCaP cells xenografted in CB17:SCID mouse assessed as reduction in AR protein level in tumor at 10 mg/kg, po for 3 days measured at 6 hrs by Western blot analysis; assay type: functional; settings: 72 h, time 3 day
Procedure, shortened: (§2)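 Male CB17 SCID mice bearing subcutaneous VCaP tumors (5 × 10^6 cells in Matrigel); dosed by oral gavage in 100% PEG200 at 10 mg/kg daily for 3 days; tumors harvested 3, 6 and 24 h post-dose, lysed in RIPA, Western blot for AR with GAPDH loading control, bands quantified by densitometry relative to loading control.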

[3] = Drug distribution in plasma of CB17:SCID mouse xenografted with human VCaP cells at 20 mg/kg, po measured at 1 hrs by LCMS analysis; assay type: ADME, organism-based; procedure, shortened: as §1
[4] = Drug distribution in plasma of CB17:SCID mouse xenografted with human VCaP cells at 20 mg/kg, po measured at 6 hrs by LCMS analysis; assay type: ADME, organism-based; procedure, shortened: as §1
[5] = target: T1, Protein cereblon/Androgen receptor (Homo sapiens, UniProt P10275+Q96SW2); experiment: Protac activity at CRBN/AR in human VCaP cells assessed as maximal AR degradation at 0.1 nM after 24 hrs by Western blot analysis relative to control; assay type: cell-based
T1 sequence (P10275 whole entry, looked up): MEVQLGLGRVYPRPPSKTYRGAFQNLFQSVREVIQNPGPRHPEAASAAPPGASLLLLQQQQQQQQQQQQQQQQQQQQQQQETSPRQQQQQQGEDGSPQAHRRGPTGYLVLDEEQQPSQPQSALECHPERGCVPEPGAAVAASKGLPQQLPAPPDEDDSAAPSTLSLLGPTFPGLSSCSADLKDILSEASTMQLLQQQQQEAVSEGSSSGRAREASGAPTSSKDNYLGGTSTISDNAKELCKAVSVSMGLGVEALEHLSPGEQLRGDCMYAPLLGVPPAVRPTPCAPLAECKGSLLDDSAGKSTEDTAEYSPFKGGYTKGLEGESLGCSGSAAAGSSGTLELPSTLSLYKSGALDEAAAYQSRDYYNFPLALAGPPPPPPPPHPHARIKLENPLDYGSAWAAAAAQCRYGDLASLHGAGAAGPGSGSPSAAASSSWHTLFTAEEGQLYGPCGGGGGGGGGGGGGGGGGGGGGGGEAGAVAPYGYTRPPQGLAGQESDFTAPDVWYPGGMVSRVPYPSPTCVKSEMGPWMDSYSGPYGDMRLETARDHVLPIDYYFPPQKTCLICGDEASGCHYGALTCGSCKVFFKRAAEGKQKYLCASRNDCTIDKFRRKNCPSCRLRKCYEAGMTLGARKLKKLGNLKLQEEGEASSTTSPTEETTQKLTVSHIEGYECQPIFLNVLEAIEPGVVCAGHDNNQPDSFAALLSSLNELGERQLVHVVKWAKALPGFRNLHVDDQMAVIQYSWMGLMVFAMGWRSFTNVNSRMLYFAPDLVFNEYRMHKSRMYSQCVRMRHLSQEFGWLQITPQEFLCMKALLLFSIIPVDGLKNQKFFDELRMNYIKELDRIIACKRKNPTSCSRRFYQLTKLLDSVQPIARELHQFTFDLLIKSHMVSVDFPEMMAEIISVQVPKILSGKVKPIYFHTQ
T1 sequence (Q96SW2 whole entry, looked up): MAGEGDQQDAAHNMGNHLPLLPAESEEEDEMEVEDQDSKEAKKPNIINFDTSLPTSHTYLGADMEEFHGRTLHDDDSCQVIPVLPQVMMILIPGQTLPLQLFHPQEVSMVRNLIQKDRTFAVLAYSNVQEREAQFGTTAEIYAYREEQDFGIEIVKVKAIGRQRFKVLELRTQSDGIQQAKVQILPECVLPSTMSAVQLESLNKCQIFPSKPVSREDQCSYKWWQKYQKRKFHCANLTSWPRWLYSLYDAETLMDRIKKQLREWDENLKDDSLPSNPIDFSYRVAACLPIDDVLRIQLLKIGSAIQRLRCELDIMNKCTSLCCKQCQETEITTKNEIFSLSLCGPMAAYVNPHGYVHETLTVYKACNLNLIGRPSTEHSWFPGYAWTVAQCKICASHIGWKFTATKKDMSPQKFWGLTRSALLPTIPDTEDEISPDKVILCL
Procedure, shortened: (§3)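 Western blot of AR after 24 h exposure to a concentration series in ATCC-derived cells, all with 10% FBS at 37 °C and 5% CO2: LNCaP and 22Rv1 in RPMI1640, VCaP in DMEM with Glutamax, MDA-PCa-2b in F-12K. Lysis in RIPA with protease and phosphatase inhibitors, then 4–12% SDS-PAGE and PVDF transfer. Band minus background is normalised to GAPDH.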

[6] = Drug distribution in tumor of CB17:SCID mouse xenografted with human VCaP cells at 20 mg/kg, po measured at 24 hrs by LCMS analysis; assay type: ADME, organism-based, Neoplasm; settings: read-out: Drug uptake; procedure, shortened: as §1
[7] = target: T1, Protein cereblon/Androgen receptor; experiment: Protac activity at CRBN/AR in human MDA-PCa-2b cells assessed as reduction in AR protein level at 1 nM after 24 hrs by Western blot analysis relative to control; assay type: cell-based; procedure, shortened: as §3
[8] = target: T1, Protein cereblon/Androgen receptor; experiment: Protac activity at CRBN/AR in human VCaP cells assessed as reduction in AR protein level at 3 nM after 24 hrs by Western blot analysis relative to control; assay type: cell-based; procedure, shortened: as §3
[9] = Drug distribution in CB17:SCID mouse xenografted with human VCaP cells assessed as heart to plasma ratio at 20 mg/kg, po measured at 24 hrs by LCMS analysis; assay type: ADME, organism-based; procedure, shortened: as §1
[10] = Drug distribution in kidney of CB17:SCID mouse xenografted with human VCaP cells at 20 mg/kg, po measured at 6 hrs by LCMS analysis; assay type: ADME, organism-based; settings: read-out: Drug uptake; procedure, shortened: as §1
[11] = Drug distribution in CB17:SCID mouse xenografted with human VCaP cells assessed as kidney to plasma ratio at 20 mg/kg, po measured at 1 hrs by LCMS analysis; assay type: ADME, organism-based; procedure, shortened: as §1
[12] = Potency index, ratio of ARV-110 IC50 to compound IC50 for reduction in AR degradation human MDA-PCa-2b cells after 24 hrs by Western blot analysis relative to control; assay type: functional
[13] = Drug distribution in tumor of CB17:SCID mouse xenografted with human VCaP cells at 20 mg/kg, po measured at 1 hrs by LCMS analysis; assay type: ADME, organism-based, Neoplasm; settings: read-out: Drug uptake; procedure, shortened: as §1
[14] = Drug distribution in heart of CB17:SCID mouse xenografted with human VCaP cells at 20 mg/kg, po measured at 24 hrs by LCMS analysis; assay type: ADME, organism-based; settings: read-out: Drug uptake; procedure, shortened: as §1
[15] = Drug distribution in CB17:SCID mouse xenografted with human VCaP cells assessed as tumor to plasma ratio at 20 mg/kg, po measured at 24 hrs by LCMS analysis; assay type: ADME, organism-based; procedure, shortened: as §1
[16] = Drug distribution in heart of CB17:SCID mouse xenografted with human VCaP cells at 20 mg/kg, po measured at 1 hrs by LCMS analysis; assay type: ADME, organism-based; settings: read-out: Drug uptake; procedure, shortened: as §1
[17] = system: Protein cereblon/Androgen receptor (Homo sapiens), P10275+Q96SW2 [T878A]; experiment: Protac activity at CRBN/AR T878A mutant in human LNCaP cells assessed as reduction in AR protein level at 0.3 nM after 24 hrs by Western blot analysis relative to control; assay type: cell-based; procedure, shortened: as §3
[18] = Drug distribution in CB17:SCID mouse xenografted with human VCaP cells assessed as liver to plasma ratio at 20 mg/kg, po measured at 24 hrs by LCMS analysis; assay type: ADME, organism-based; procedure, shortened: as §1
[19] = Drug distribution in heart of CB17:SCID mouse xenografted with human VCaP cells at 20 mg/kg, po measured at 6 hrs by LCMS analysis; assay type: ADME, organism-based; settings: read-out: Drug uptake; procedure, shortened: as §1
[20] = Drug distribution in prostate gland of CB17:SCID mouse xenografted with human VCaP cells at 20 mg/kg, po measured at 1 hrs by LCMS analysis; assay type: ADME, organism-based; settings: read-out: Drug uptake; procedure, shortened: as §1
VCaP [21] = experiment: Antitumor activity against human VCaP cells xenografted in CB17:SCID mouse assessed as reduction in AR protein level in tumor at 10 mg/kg, po for 3 days measured at 3 hrs by Western blot analysis; assay type: functional; settings: 72 h, time 3 day; procedure, shortened: as §2
[22] = Drug distribution in CB17:SCID mouse xenografted with human VCaP cells assessed as prostate gland to plasma ratio at 20 mg/kg, po measured at 24 hrs by LCMS analysis; assay type: ADME, organism-based; procedure, shortened: as §1
[23] = Drug distribution in plasma of CB17:SCID mouse xenografted with human VCaP cells at 20 mg/kg, po measured at 24 hrs by LCMS analysis; assay type: ADME, organism-based; procedure, shortened: as §1
[24] = Drug distribution in CB17:SCID mouse xenografted with human VCaP cells assessed as kidney to plasma ratio at 20 mg/kg, po measured at 6 hrs by LCMS analysis; assay type: ADME, organism-based; procedure, shortened: as §1
VCaP [25] = experiment: Antitumor activity against human VCaP cells xenografted in CB17:SCID mouse assessed as tumor growth inhibition at 10 mg/kg, po treated for 37 days relative to control; assay type: functional; settings: 888 h, time 37 day, read-out: TGI
[26] = Drug distribution in kidney of CB17:SCID mouse xenografted with human VCaP cells at 20 mg/kg, po measured at 1 hrs by LCMS analysis; assay type: ADME, organism-based; settings: read-out: Drug uptake; procedure, shortened: as §1
[27] = system: Protein cereblon/Androgen receptor (Homo sapiens), P10275+Q96SW2 [T878A]; experiment: Protac activity at CRBN/AR T878A mutant in human LNCaP cells assessed as maximal AR degradation at 0.3 nM after 24 hrs by Western blot analysis relative to control; assay type: cell-based; procedure, shortened: as §3
[28] = system: Protein cereblon/Androgen receptor (Homo sapiens), P10275+Q96SW2 [T878A]; experiment: Protac activity at CRBN/AR T878A mutant in human LNCaP cells assessed as reduction in AR protein level at 3 nM after 24 hrs by Western blot analysis relative to control; assay type: cell-based; procedure, shortened: as §3

Compound: CN(c1ccc(C#N)c(Cl)c1)[C@H]1CC[C@H](NC(=O)c2ccc(N3CCN(C4CN(c5ccc6c(c5)C(=O)N(C5CCC(=O)NC5=O)C6=O)C4)CC3)cc2)CC1 (stereo partly drawn)
- concentration at 6 h [1]: 201 ng/g
- inhibition in vivo at 10 mg/kg (VCaP [2]): 60%
- concentration at 1 h [3]: 70 ng/mL
- concentration at 6 h [4]: 87 ng/mL
- Emax [5]: > 95%
- concentration at 24 h [6]: 301 ng/g
- inhibition [7]: > 80%
- inhibition [8]: 80%
- Kp at 24 h [9]: 3.2
- concentration at 6 h [10]: 661 ng/g
- Kp at 1 h [11]: 6.2
- Ratio [12]: 1000
- concentration at 1 h [13]: 47 ng/g
- concentration at 24 h [14]: 683 ng/g
- Kp at 24 h [15]: 1.4
- concentration at 1 h [16]: 210 ng/g
- inhibition [17]: > 80%
- Kp at 24 h [18]: 32.1
- concentration at 6 h [19]: 339 ng/g
- concentration at 1 h [20]: 25 ng/g
- inhibition in vivo at 10 mg/kg (VCaP [21]): 78%
- Kp at 24 h [22]: 0.5
- concentration at 24 h [23]: 102 ng/mL
- Kp at 6 h [24]: 4.9
- inhibition in vivo at 10 mg/kg (VCaP [25]): 54.9%
- concentration at 1 h [26]: 437 ng/g
- Emax [27]: > 95%
- inhibition [28]: 80%
